Reference: the RNAGym collection of RNA variant scans (doi:10.1126/science.aae0568)
This sample holds only a part of the variants without activity.

B1: tRNA (parent)
chain: GUUCCGUUGGCGUAAUGGUAACGCGUCUCCCUCCUAAGGAGAAGACUGCGGGUUCGAGUCCCGUACGGAACG

Variants of: B1
Test: yeast fitness relative to wild type (ratio to wild type); higher = fitter; tRNA-Arg(CCU), competitive growth, 37 C, YPD
Procedure, shortened: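 A pool of Saccharomyces cerevisiae strains, each with a tRNA-Arg(CCU) gene variant at the native genomic locus, was competed in YPD at 37°C for 24 hours across six parallel replicates. The variants had been chemically synthesised at a 3% per-site mutation rate over 69 sites, and gene amplicons before and after competition were read by 100-nucleotide paired-end sequencing. Darwinian fitness relative to wild type rested on changes in genotype frequencies. Genotypes required ≥ 100 starting reads, and estimates < 0.5 were set to 0.5.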

| Variant | yeast fitness |
| --- | --- |
| U13G U26C C49G | ≤ 0.5 |
| U13G U32A C33A | ≤ 0.5 |
| U13G U35G A40G G58C A65U | ≤ 0.5 |
| U13G U47C | 1.02 |
| U13G U47G C66U | ≤ 0.5 |
| A14C | 0.868 |
| A14C A15C U16C C27U C29A C34G G50C | ≤ 0.5 |
| A14C A15U C27U U32C U35G A70U | ≤ 0.5 |
| A14C A15U C30U C34G A43G G48C C49U C61U | ≤ 0.5 |
| A14C A15U C34G G50A | ≤ 0.5 |
| A14C A20C G67A | ≤ 0.5 |
| A14C A20G | 0.647 |
| A14C A20G A42C G48C | ≤ 0.5 |
| A14C A20G A45C A57C | ≤ 0.5 |
| A14C A20U C31U G38C G67A | 0.53 |
| A14C A20U C31U G38C U59A | ≤ 0.5 |
| A14C A21C C24U A36U A43U C55U | ≤ 0.5 |
| A14C A21C C46A C49U | ≤ 0.5 |
| A14C A21G A37C G50A A57C | ≤ 0.5 |
| A14C A21G U53A | ≤ 0.5 |
| A14C A21U A42C G58C | ≤ 0.5 |
| A14C A21U C46A A69C | 0.59 |
| A14C A36G A43U G68A | 0.522 |
| A14C A36G G41A G48C U59C A70C | ≤ 0.5 |

| Variant | yeast fitness |
| --- | --- |
| A14C A37C A65U | ≤ 0.5 |
| A14C A37C G51A U59A | 0.56 |
| A14C A40C U47C A57C | ≤ 0.5 |
| A14C A40U C55G C61U C66U | ≤ 0.5 |
| A14C A45G | 0.611 |
| A14C A45U A69U | 0.619 |
| A14C A45U G50C C66G | ≤ 0.5 |
| A14C A57C C62U | ≤ 0.5 |
| A14C A65C | 0.635 |
| A14C A65U | 0.62 |
| A14C A69C | 0.654 |
| A14C A70G | 0.749 |
| A14C C22A C46A | 0.605 |
| A14C C22G G25A C31U | 0.528 |
| A14C C22G G67A | ≤ 0.5 |
| A14C C22U A70G | ≤ 0.5 |
| A14C C22U C34A | ≤ 0.5 |
| A14C C22U U32A C34U C66U | 0.576 |
| A14C C24A A37G C60U | ≤ 0.5 |
| A14C C24A C61A | ≤ 0.5 |
| A14C C24G C31A C33G G44C | 0.584 |
| A14C C24G G39A | ≤ 0.5 |
| A14C C24G G41A G44A U53A C66U | ≤ 0.5 |
| A14C C24U A40U C55G | ≤ 0.5 |

| Variant | yeast fitness |
| --- | --- |
| A14C C24U G51C U54A | ≤ 0.5 |
| A14C C24U U35C C46G G52A C61A | 0.535 |
| A14C C27G C46G C62U | ≤ 0.5 |
| A14C C27U C30U C34A C62A | ≤ 0.5 |
| A14C C27U C34G G51A G67U | ≤ 0.5 |
| A14C C29A G50A G68C A70C | ≤ 0.5 |
| A14C C29G G48C G67A | ≤ 0.5 |
| A14C C29U C30G C31A C34A G52C | ≤ 0.5 |
| A14C C30A A36G C62U G63A A70U | ≤ 0.5 |
| A14C C30A C31G U64A | 0.584 |
| A14C C30U A37C | 0.552 |
| A14C C30U A43G | ≤ 0.5 |
| A14C C31U A69U | ≤ 0.5 |
| A14C C34A A37G A70U | ≤ 0.5 |
| A14C C34A C61U U64A A69G | ≤ 0.5 |
| A14C C34A G48C | ≤ 0.5 |
| A14C C34U A36G G39C | 0.535 |
| A14C C46G C60G | ≤ 0.5 |
| A14C C46G C62U C66U | ≤ 0.5 |
| A14C C49A G58U | ≤ 0.5 |
| A14C C49G A70U | ≤ 0.5 |
| A14C C55A A65U | ≤ 0.5 |
| A14C C55G A57U C62U | ≤ 0.5 |
| A14C C55G G68C | ≤ 0.5 |

| Variant | yeast fitness |
| --- | --- |
| A14C C61G | 0.536 |
| A14C C62U | 0.853 |
| A14C G17A | 0.679 |
| A14C G17C G18A G23C | 0.554 |
| A14C G18A A20U | ≤ 0.5 |
| A14C G23A A45U C61U | 0.782 |
| A14C G23C A36U | 0.68 |
| A14C G39A | 0.754 |
| A14C G39C C60U | ≤ 0.5 |
| A14C G44C | 0.577 |
| A14C G48C C55U G63U | ≤ 0.5 |
| A14C G50A C55G C62A | 0.692 |
| A14C G51C | 0.53 |
| A14C G52C A57C G63C | ≤ 0.5 |
| A14C G67A | 0.695 |
| A14C G68C | 0.687 |
| A14C U16A G41C | ≤ 0.5 |
| A14C U16C A21G C29A C34U A69U | ≤ 0.5 |
| A14C U16C G51C G58A | 0.528 |
| A14C U16G C29U U54C | ≤ 0.5 |
| A14C U19A | 0.602 |
| A14C U19C C33G | 0.641 |
| A14C U19G C31G C33U A42G U64C A65G A69C | ≤ 0.5 |
| A14C U19G G44C C62G | ≤ 0.5 |

| Variant | yeast fitness |
| --- | --- |
| A14C U19G U59C A69G | ≤ 0.5 |
| A14C U26A C29U C49U C62G G68C | 0.519 |
| A14C U28A A42U U54A | ≤ 0.5 |
| A14C U28A C61G A69G | ≤ 0.5 |
| A14C U28C A40G C55A A57C C62U | ≤ 0.5 |
| A14C U32G G58A A65C | 0.645 |
| A14C U35C | 0.695 |
| A14C U35C A69U | ≤ 0.5 |
| A14C U47C | 0.79 |
| A14C U59C | 0.687 |
| A14G | 0.796 |
| A14G A15C C46A A69U | ≤ 0.5 |
| A14G A15G A45U C66U | 0.619 |
| A14G A15G C33G C34U A43C C49G C61G C66U A69U | ≤ 0.5 |
| A14G A15G U35C | 0.572 |
| A14G A15U | 0.704 |
| A14G A15U G39U C61U | ≤ 0.5 |
| A14G A20C C31G A45U G48C | ≤ 0.5 |
| A14G A20G A42U | 0.696 |
| A14G A21C | 0.866 |
| A14G A21C C30G C55G | 0.533 |
| A14G A21C G63C | 0.546 |
| A14G A21G | 0.989 |
| A14G A21U U47G C49G G56C | ≤ 0.5 |

| Variant | yeast fitness |
| --- | --- |
| A14G A36C A57C G68A | ≤ 0.5 |
| A14G A36G A45U | 0.534 |
| A14G A36U A37G C46A G48A | ≤ 0.5 |
| A14G A36U A65G | ≤ 0.5 |
| A14G A37C G56A | ≤ 0.5 |
| A14G A37G | 0.718 |
| A14G A42C G50A A70C | 0.593 |
| A14G A42G C46G | 0.517 |
| A14G A42G G48C | 0.568 |
| A14G A42U C62U A70C | ≤ 0.5 |
| A14G A42U G44C U54A | ≤ 0.5 |
| A14G A43C A45G | 0.585 |
| A14G A43G | 0.932 |
| A14G A43G C60U C62U A70C | ≤ 0.5 |
| A14G A43G G52C U53C G63C | ≤ 0.5 |
| A14G A45G C61A | ≤ 0.5 |
| A14G A45G G50A | ≤ 0.5 |
| A14G A45U C61U | 0.665 |
| A14G A57C | 0.555 |
| A14G A65C | 0.903 |
| A14G A65U | 0.737 |
| A14G C22A C27A C29U A42C A70C | ≤ 0.5 |
| A14G C22A C27A C29U A42C G63C | ≤ 0.5 |
| A14G C22A C27G A42U | ≤ 0.5 |

| Variant | yeast fitness |
| --- | --- |
| A14G C22U A70C | ≤ 0.5 |
| A14G C22U C24U A65C | ≤ 0.5 |
| A14G C22U C34U U35A C55A | ≤ 0.5 |
| A14G C22U C34U U54C C55A | ≤ 0.5 |
| A14G C24A | 0.666 |
| A14G C24G C31U | ≤ 0.5 |
| A14G C24G C66U | ≤ 0.5 |
| A14G C24U A43U A65C | ≤ 0.5 |
| A14G C24U A65U | 0.54 |
| A14G C24U C55U G67C | ≤ 0.5 |
| A14G C24U G56A | 0.813 |
| A14G C27A C49G U53A C62A | ≤ 0.5 |
| A14G C27G C34G A37U U64A | 0.667 |
| A14G C27G U54C | ≤ 0.5 |
| A14G C27U U28C | 0.541 |
| A14G C27U U47A C62U | 0.566 |
| A14G C29G C31U A70C | 0.51 |
| A14G C29G C31U A70G | ≤ 0.5 |
| A14G C29U | 0.988 |
| A14G C29U A37G A65G | ≤ 0.5 |
| A14G C29U G39A C49U G56C | ≤ 0.5 |
| A14G C29U G52C | ≤ 0.5 |
| A14G C30A A42G G44A | 0.569 |
